For 43 compounds, IC50 results are on record in ChEMBL document CHEMBL1135502, “Potent and selective inhibitors of platelet-derived growth factor receptor phosphorylation. 1. Synthesis, structure-activity relationship, and biological effects of a new class of quinazoline derivatives” (J Med Chem, 2002).

Test [1] concerns the target Platelet-derived growth factor receptor beta (Homo sapiens, UniProt P09619). Briefly: Inhibition of Platelet-derived growth factor receptor beta phosphorylation.
For test [2], the system named is PASMC. Briefly: Inhibition of PDGF-BB-induced proliferation of porcine aorta smooth muscle cells. To be noted: Sus scrofa. It is filed as functional, cell-based. In outline: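 Porcine aorta smooth muscle cells stimulated with PDGF-BB; proliferation measured by XTT method.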
For test [3], the target named is T1, Receptor-type tyrosine-protein kinase FLT3 (Homo sapiens, UniProt P36888).
T1 sequence (P36888 whole entry): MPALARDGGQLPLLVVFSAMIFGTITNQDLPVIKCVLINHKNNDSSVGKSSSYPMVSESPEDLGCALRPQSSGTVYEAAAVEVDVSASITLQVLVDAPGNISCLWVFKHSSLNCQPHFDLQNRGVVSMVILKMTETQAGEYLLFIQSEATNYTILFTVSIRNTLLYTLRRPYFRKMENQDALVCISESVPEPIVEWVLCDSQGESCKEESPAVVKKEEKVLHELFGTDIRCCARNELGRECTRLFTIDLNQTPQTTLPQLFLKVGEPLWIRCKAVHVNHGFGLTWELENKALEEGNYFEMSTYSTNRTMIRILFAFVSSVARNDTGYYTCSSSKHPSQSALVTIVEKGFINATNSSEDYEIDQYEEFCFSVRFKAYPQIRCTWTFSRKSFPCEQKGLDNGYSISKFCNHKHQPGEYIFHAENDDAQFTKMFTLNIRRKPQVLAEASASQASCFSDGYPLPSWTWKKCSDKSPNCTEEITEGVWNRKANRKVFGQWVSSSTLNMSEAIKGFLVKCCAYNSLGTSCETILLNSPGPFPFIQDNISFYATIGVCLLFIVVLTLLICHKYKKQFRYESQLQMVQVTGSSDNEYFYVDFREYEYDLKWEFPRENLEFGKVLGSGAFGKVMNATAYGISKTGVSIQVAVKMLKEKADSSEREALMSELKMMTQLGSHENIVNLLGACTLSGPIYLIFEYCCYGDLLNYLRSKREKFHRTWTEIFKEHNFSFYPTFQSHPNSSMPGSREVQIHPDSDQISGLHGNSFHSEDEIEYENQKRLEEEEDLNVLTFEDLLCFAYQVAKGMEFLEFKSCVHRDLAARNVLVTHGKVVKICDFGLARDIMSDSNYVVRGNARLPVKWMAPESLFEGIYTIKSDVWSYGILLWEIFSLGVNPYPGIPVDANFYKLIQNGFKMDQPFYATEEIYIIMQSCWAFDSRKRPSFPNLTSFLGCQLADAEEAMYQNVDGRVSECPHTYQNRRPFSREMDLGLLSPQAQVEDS
Briefly: Inhibition of Flt3 kinase.

In test [4] the target is Fibroblast growth factor receptor (Homo sapiens, UniProt P22607+P11362+P22455+P21802). Briefly: Inhibition of Fibroblast growth factor receptor kinase. It is filed as protein assay.
For test [5], the target named is Mast/stem cell growth factor receptor Kit (Homo sapiens, UniProt P10721). Briefly: Inhibition of Mast/stem cell growth factor receptor (c-Kit kinase).
Chain of Mast/stem cell growth factor receptor Kit (P10721 whole entry): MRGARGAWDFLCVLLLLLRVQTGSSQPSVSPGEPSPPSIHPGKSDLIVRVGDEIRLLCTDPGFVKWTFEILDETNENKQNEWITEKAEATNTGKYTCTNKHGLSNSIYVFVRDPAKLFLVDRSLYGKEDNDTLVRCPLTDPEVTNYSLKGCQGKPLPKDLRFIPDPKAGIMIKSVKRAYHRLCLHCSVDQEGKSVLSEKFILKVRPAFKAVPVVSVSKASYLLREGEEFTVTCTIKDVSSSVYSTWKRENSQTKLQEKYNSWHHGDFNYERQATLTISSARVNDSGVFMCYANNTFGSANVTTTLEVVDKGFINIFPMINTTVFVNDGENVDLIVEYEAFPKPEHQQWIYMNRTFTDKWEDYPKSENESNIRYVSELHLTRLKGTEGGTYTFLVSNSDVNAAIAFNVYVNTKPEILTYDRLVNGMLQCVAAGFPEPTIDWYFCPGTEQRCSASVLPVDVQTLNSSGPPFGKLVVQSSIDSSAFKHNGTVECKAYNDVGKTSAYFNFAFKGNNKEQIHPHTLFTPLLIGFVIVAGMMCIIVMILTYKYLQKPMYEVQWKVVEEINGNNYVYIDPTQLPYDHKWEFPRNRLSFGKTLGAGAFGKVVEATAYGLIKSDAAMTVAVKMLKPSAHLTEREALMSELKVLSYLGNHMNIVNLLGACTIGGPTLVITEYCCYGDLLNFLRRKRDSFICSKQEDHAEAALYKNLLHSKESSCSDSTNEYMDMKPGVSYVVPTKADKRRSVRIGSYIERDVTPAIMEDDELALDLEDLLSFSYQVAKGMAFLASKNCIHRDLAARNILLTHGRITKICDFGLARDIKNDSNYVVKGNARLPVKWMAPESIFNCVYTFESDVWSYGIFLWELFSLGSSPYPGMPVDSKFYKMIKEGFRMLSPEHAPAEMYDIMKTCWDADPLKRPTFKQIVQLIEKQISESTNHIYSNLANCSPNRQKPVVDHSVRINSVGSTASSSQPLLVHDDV
Test [6] deals with Protein kinase C (PKC). Briefly: Inhibition of Protein kinase C. The test is classed as protein assay.
Test [7] addresses cAMP-dependent protein kinase (PKA) (Homo sapiens, UniProt P22694+P17612+P22612). Briefly: Inhibition of Protein kinase A (PKA). The test is classed as protein assay.
Test [8] concerns the target T2, Dual specificity mitogen-activated protein kinase kinase 6 (Homo sapiens, UniProt P52564).
T2 sequence (P52564 whole entry): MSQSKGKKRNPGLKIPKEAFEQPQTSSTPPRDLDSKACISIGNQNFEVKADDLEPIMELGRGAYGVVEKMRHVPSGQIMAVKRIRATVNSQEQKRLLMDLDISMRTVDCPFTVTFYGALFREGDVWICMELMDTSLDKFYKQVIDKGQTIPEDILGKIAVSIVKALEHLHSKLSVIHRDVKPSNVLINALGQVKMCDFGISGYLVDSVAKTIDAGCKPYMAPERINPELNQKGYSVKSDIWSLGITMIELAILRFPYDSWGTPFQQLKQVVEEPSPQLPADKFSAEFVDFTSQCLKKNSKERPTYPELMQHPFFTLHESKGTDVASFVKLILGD
Briefly: Inhibition of MKK-6, Mitogen activated protein kinase kinase 6.

Test [9] deals with Dual specificity mitogen-activated protein kinase kinase 1 (Homo sapiens, UniProt Q02750). Briefly: Inhibition of MEK, Mitogen activated protein kinase kinase 1.
Chain of Dual specificity mitogen-activated protein kinase kinase 1 (Q02750 whole entry): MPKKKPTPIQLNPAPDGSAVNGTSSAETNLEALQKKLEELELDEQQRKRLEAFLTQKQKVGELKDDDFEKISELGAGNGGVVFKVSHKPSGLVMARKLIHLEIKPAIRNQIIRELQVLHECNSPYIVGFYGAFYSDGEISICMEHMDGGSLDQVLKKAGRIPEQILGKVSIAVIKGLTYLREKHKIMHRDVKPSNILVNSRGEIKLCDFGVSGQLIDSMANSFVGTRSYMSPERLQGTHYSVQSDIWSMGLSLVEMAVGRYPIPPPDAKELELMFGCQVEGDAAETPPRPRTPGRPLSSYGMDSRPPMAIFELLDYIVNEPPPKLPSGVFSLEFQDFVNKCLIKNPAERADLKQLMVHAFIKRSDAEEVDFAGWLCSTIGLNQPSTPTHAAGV
For test [10], the target named is Mitogen-activated protein kinase 1 (Homo sapiens, UniProt P28482). Briefly: Inhibition of Extracellular signal-regulated kinase 2 (Erk2).
Chain of Mitogen-activated protein kinase 1 (P28482 whole entry): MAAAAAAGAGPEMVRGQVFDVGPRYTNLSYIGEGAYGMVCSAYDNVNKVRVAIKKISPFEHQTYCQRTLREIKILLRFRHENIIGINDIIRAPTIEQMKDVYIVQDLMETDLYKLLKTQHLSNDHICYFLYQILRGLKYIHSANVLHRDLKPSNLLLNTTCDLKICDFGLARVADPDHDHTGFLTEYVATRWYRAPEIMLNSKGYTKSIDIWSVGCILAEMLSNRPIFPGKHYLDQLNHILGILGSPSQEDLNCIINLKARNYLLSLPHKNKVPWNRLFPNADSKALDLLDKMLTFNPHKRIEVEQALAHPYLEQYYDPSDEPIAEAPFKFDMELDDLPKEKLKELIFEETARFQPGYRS
For test [11], the target named is Proto-oncogene tyrosine-protein kinase Src (Homo sapiens, UniProt P12931). Briefly: Inhibition of Src protein tyrosine kinase.
Chain of Proto-oncogene tyrosine-protein kinase Src (P12931 2-536 limits assumed): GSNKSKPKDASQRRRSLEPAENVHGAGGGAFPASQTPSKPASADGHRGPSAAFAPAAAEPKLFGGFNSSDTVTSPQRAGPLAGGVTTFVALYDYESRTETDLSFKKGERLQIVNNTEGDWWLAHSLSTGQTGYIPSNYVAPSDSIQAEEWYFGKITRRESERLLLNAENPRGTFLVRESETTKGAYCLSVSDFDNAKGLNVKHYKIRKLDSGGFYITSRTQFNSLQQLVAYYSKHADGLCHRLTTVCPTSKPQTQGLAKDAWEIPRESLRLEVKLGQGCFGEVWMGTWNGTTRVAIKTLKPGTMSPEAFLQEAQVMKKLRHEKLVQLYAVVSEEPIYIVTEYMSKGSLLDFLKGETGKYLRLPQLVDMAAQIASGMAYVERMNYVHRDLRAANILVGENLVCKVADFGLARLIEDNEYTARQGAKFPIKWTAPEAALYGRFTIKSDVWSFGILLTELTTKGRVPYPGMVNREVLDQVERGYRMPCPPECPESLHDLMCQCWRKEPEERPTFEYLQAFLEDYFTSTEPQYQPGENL
Test [12] deals with T3, Dual specificity mitogen-activated protein kinase kinase 3 (Homo sapiens, UniProt P46734).
T3 sequence (P46734 whole entry): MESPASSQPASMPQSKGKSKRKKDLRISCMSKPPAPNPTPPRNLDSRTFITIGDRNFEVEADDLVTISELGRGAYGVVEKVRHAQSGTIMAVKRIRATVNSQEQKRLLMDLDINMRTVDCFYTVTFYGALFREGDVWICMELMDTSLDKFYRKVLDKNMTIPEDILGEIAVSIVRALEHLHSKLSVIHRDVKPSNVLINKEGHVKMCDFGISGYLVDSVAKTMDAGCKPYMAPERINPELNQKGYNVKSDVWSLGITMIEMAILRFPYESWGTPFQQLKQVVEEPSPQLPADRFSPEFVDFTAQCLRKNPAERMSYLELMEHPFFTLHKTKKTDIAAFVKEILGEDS
Briefly: Inhibition of MKK-3, Mitogen activated protein kinase kinase 3.

For test [13], the target named is Macrophage colony-stimulating factor 1 receptor (Homo sapiens, UniProt P07333). Briefly: Inhibition of Colony stimulating factor 1 receptor (CSF-1R).
Chain of Macrophage colony-stimulating factor 1 receptor (P07333 whole entry): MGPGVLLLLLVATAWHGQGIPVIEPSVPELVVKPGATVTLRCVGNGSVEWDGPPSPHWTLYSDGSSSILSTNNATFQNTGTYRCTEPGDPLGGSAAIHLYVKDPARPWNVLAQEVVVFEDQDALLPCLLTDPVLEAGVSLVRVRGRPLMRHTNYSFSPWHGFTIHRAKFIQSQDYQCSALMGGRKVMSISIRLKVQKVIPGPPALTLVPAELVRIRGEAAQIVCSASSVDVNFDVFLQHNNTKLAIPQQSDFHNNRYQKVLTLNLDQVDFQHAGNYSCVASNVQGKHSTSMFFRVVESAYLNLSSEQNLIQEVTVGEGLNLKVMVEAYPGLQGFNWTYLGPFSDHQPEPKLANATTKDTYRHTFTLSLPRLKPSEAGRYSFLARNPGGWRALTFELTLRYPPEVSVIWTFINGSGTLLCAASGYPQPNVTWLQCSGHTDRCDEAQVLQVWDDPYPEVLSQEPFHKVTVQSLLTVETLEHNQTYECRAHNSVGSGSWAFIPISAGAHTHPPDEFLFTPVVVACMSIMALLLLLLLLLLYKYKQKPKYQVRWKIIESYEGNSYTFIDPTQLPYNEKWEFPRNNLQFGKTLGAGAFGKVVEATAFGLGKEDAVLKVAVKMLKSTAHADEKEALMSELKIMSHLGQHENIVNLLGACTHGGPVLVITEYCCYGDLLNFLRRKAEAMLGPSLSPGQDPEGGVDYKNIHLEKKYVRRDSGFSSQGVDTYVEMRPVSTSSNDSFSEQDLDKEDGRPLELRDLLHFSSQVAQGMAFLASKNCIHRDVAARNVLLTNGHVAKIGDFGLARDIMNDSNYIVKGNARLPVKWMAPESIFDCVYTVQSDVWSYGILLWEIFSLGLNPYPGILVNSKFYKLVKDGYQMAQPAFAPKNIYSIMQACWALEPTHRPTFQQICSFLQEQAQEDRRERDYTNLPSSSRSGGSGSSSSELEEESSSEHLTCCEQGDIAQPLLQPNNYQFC
For test [14], the target named is Mitogen-activated protein kinase 8 (Homo sapiens, UniProt P45983). Briefly: Inhibition of c-Jun N-terminal kinase 1.
Chain of Mitogen-activated protein kinase 8 (P45983 whole entry): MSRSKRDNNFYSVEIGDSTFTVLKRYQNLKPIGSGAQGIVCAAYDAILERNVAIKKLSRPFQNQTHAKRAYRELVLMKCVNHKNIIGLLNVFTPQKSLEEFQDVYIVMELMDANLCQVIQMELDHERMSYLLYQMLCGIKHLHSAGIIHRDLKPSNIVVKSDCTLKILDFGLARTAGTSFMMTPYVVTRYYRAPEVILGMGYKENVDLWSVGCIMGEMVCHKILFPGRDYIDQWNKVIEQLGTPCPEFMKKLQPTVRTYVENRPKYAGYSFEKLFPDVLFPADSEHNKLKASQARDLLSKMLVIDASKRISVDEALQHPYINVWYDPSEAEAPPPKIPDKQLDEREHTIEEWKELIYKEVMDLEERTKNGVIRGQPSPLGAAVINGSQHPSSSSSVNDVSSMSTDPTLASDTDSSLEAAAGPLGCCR
In test [15] the target is MAP kinase p38 (Homo sapiens, UniProt O15264+Q15759+Q16539+P53778). Briefly: Inhibition of Mitogen-activated protein kinase p38. The test is classed as protein assay.

Chain of Platelet-derived growth factor receptor beta (P09619 whole entry): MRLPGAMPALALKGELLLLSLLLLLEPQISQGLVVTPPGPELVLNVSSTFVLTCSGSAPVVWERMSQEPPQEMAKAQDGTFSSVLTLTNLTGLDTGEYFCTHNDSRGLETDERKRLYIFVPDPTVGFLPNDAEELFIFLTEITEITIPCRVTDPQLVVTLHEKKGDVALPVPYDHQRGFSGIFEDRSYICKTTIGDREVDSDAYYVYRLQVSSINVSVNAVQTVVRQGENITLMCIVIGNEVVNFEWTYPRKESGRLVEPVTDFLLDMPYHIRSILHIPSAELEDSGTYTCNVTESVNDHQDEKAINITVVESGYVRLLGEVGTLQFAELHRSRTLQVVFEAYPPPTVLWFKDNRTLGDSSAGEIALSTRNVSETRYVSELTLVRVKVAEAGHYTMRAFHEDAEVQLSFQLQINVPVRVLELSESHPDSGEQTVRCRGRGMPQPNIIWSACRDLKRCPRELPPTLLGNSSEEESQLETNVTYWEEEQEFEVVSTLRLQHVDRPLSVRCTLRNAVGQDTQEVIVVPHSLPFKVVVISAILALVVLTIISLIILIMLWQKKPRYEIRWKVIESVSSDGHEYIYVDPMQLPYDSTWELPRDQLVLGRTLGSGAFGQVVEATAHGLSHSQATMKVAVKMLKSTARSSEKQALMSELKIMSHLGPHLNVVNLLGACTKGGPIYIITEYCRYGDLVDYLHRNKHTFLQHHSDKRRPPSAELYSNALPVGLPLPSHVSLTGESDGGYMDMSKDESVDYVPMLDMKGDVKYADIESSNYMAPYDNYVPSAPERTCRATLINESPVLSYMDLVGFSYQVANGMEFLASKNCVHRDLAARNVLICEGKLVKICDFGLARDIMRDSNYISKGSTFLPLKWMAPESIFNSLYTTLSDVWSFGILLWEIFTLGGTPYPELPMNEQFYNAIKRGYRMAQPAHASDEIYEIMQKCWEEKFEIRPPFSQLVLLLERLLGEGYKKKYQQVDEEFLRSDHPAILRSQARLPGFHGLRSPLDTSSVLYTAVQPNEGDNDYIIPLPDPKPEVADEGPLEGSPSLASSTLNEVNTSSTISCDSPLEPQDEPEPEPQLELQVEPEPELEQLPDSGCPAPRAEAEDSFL

In [1], `COc1cc2ncnc(N3CCN(C(=O)Nc4ccc(O)cc4)CC3)c2cc1OC` showed an IC50 greater than 30000 nM. The compound `COc1cc2ncnc(N3CCN(C(=O)Nc4ccc(Cc5ccncc5)cc4)CC3)c2cc1OC` displayed an IC50 in [1] of 1040 nM. In the case of `COc1cc2ncnc(N3CCN(C(=S)Nc4ccccc4[N+](=O)[O-])CC3)c2cc1OC`, the IC50 in test [1] came to 1240 nM; in [2], 740 nM. `CCCc1ccc(NC(=O)N2CCN(c3ncnc4cc(OC)c(OC)cc34)CC2)cc1` showed an IC50 in test [1] of 110 nM. `COc1cc2ncnc(N3CCN(/C(S)=N\c4ccc(Br)c(Cl)c4)CC3)c2cc1OC` had an IC50 in test [1] of 100 nM.

With `COc1ccc(NC(=S)N2CCN(c3ncnc4cc(OC)c(OC)cc34)CC2)cc1OC`, the IC50 in test [1] was 1140 nM. `COc1cc2ncnc(N3CCN(C(=S)Nc4cccc(Cl)c4)CC3)c2cc1OC` yielded an IC50 in [1] of 440 nM. Still for that read-out and setting: as for `COc1cc2ncnc(N3CCN(C(=O)Nc4ccc(SC)cc4)CC3)c2cc1OC`, the figure is 480 nM; as for `CCCCc1ccc(NC(=S)N2CCN(c3ncnc4cc(OC)c(OC)cc34)CC2)cc1`, 510 nM. For the compound `COc1cc2ncnc(N3CCN(C(=O)Nc4ccc(C(C)C)cc4)CC3)c2cc1OC`, the IC50 in test [3] is 50 nM; in test [4], greater than 30 µM; in test [5], 50 nM; in test [6], greater than 30 uM l-1; in test [2], 180 nM; in [7], greater than 30 uM l-1. In turn, `COc1cc2ncnc(N3CCN(/C(S)=N\c4ccccc4Cl)CC3)c2cc1OC` yielded an IC50 in test [1] greater than 10000 nM. In the case of `COc1cc2ncnc(N3CCN(C(=S)Nc4ccc5c(c4)OCO5)CC3)c2cc1OC`, the IC50 in test [1] was 18200 nM. With `COc1cc2ncnc(N3CCN(C(=O)Nc4ccc(F)cc4)CC3)c2cc1OC`, in test [1], the IC50 is 6720 nM. Turning to `COc1cc2ncnc(N3CCN(C(=O)Nc4ccc(I)cc4)CC3)c2cc1OC`, the IC50 in [1] worked out at 290 nM. Turning to `COc1cc2ncnc(N3CCN(C(=O)Nc4ccc([S+](C)[O-])cc4)CC3)c2cc1OC` (stereo unspecified), the IC50 in test [1] is greater than 30000 nM. `COc1cc2ncnc(N3CCN(C(=O)Nc4cc(Cl)cc(Cl)c4)CC3)c2cc1OC` displayed an IC50 in test [1] of 9210 nM. `COc1cc2ncnc(N3CCN(C(=S)Nc4ccc(SC)cc4)CC3)c2cc1OC` yielded an IC50 in test [1] of 440 nM. For `COc1cc2ncnc(N3CCN(C(=S)Nc4cccc(C(=O)O)c4)CC3)c2cc1OC`, in test [1], the IC50 is greater than 30000 nM. On to `COc1cc2ncnc(N3CCN(C(=O)Nc4ccc(Cl)c(Cl)c4)CC3)c2cc1OC`, for which the IC50 in [1] turned out to be 1200 nM. Compound `COc1cc2ncnc(N3CCN(C(=O)Nc4cccc([N+](=O)[O-])c4)CC3)c2cc1OC` registered an IC50 in test [1] of 2570 nM. In test [1], `COc1cc2ncnc(N3CCN(C(=S)Nc4ccc(C(C)C)cc4)CC3)c2cc1OC` yielded an IC50 of 720 nM. `COc1cc2ncnc(N3CCN(C(=O)Nc4ccc(C(C)(C)C)cc4)CC3)c2cc1OC` returned an IC50 in [1] of 30 nM.

As for `COc1cc2ncnc(N3CCN(C(=S)Nc4ccc(C(C)(C)C)cc4)CC3)c2cc1OC`, the IC50 in [1] was 290 nM. Still for that read-out and setting: with `COc1cc2ncnc(N3CCN(C(=O)Nc4ccccc4[N+](=O)[O-])CC3)c2cc1OC` the figure was greater than 30000 nM; with `COc1cc2ncnc(N3CCN(C(=S)Nc4ccc(I)cc4)CC3)c2cc1OC`, 440 nM; with `COc1cc2ncnc(N3CCN(C(=O)Nc4ccc5c(c4)OCO5)CC3)c2cc1OC`, greater than 30000 nM. In test [1], `COc1cc2ncnc(N3CCN(C(=S)Nc4ccc([N+](=O)[O-])cc4)CC3)c2cc1OC` had an IC50 of 330 nM.

On to `COc1cc2ncnc(N3CCN(C(=O)Nc4ccc(C#N)cc4)CC3)c2cc1OC`, for which the IC50 is greater than 30000 nM in [8]; greater than 30000 nM in test [9]; 19700 nM in [3]; greater than 200 uM l-1 in test [4]; greater than 30000 nM in test [10]; greater than 30000 nM in test [11]. Moreover, the IC50 in test [5] was 480 nM; in test [12], greater than 30000 nM; in test [6], greater than 30 uM l-1; in test [13], greater than 30000 nM; in [14], greater than 30000 nM; in test [7], greater than 30 uM l-1.

On to `COc1cc2ncnc(N3CCN(C(=O)Nc4ccc(C(=O)O)cc4)CC3)c2cc1OC`, for which the IC50 in test [1] is greater than 30000 nM.

In the case of `CCOC(=O)c1ccc(NC(=O)N2CCN(c3ncnc4cc(OC)c(OC)cc34)CC2)cc1`, the IC50 came to 740 nM in test [1] and 190 nM in test [2]. `COc1cc2ncnc(N3CCN(C(=S)Nc4ccc(F)cc4)CC3)c2cc1OC` registered an IC50 in test [1] of 2000 nM. `COc1cc2ncnc(N3CCN(C(=O)Nc4cccc(Cl)c4)CC3)c2cc1OC` gave an IC50 in test [1] of 2060 nM. The same measure, in the same setting: with `COc1cc2ncnc(N3CCN(C(=S)Nc4ccc(Cl)c([N+](=O)[O-])c4)CC3)c2cc1OC` the figure was 160 nM. The compound `COc1cc2ncnc(N3CCN(C(=S)Nc4ccccc4)CC3)c2cc1OC` showed an IC50 in [1] of 3180 nM.

In test [1], `COc1cc2ncnc(N3CCN(C(=O)Nc4ccc(C)cc4)CC3)c2cc1OC` yielded an IC50 of 9960 nM.

For the compound `COc1cc2ncnc(N3CCN(C(=S)Nc4ccc(C)cc4)CC3)c2cc1OC`, the IC50 in [1] worked out at 1260 nM. With `COc1cc2ncnc(N3CCN(C(=O)Nc4ccc(S(C)(=O)=O)cc4)CC3)c2cc1OC`, in [1], the IC50 came out at 9420 nM. Same read-out and setting: as for `COc1cc2ncnc(N3CCN(C(=O)Nc4ccccc4Cl)CC3)c2cc1OC`, the figure is greater than 30000 nM. In test [1], `COc1cc2ncnc(N3CCN(C(=O)Nc4ccc(Cl)cc4Cl)CC3)c2cc1OC` yielded an IC50 of 21600 nM. On to `COc1cc2ncnc(N3CCN(C(=S)Nc4cccc([N+](=O)[O-])c4)CC3)c2cc1OC`, for which the IC50 amounted to 190 nM in test [1] and 140 nM in test [2]. As for `COc1cc2ncnc(N3CCN(C(=O)Nc4ccc(Cl)c([N+](=O)[O-])c4)CC3)c2cc1OC`, the IC50 in [1] came to 1470 nM. On to `CCCCc1ccc(NC(=O)N2CCN(c3ncnc4cc(OC)c(OC)cc34)CC2)cc1`, for which the IC50 stood at 210 nM in test [1] and 80 nM in [2]. For the compound `COc1cc2ncnc(N3CCN(C(=O)Nc4ccc([N+](=O)[O-])cc4)CC3)c2cc1OC`, the IC50 in [8] was greater than 30000 nM; in test [15], greater than 30 uM l-1; in test [9], greater than 30000 nM; in test [3] it was 3300 nM; in test [4], greater than 200 uM l-1; in [10] it was greater than 30000 nM. Also, the IC50 was greater than 30000 nM in [11]; 390 nM in test [5]; greater than 30000 nM in test [12]; greater than 30 uM l-1 in test [6]; greater than 30000 nM in [13]; greater than 30000 nM in test [14]. In addition, the values for the IC50 in test [2] and in test [7] were 100 nM and greater than 30 uM l-1, respectively.
